Shown are actives, neighbours in structure and some others; about 1.9% of the full set was active somewhere.
FAS TE block = inhibitors of human fatty acid synthase thioesterase domain; P49327; recombinant FAS-TE, OMFH fluorogenic substrate, fluorescence endpoint; inhibition, % at 15 µM; 360,000 tested, 0.67% active;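 active = compounds whose normalised, plate-corrected inhibition of enzyme fluorescence in the single-dose primary screen is 50% or more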;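 also: 0% = DMSO with enzyme and 100% = substrate without enzyme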
LMPTP block = LMPTP (human) inhibition | P24666 | recombinant LMPTP-A, OMFP fluorogenic substrate, fluorescence intensity | inhibition, % at 20 µM | 360,000 tested, 0.22% active;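 active = compounds that cut the enzyme signal by at least half of the control window in the single-dose screen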;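 also: plate controls were DMSO wells with enzyme plus substrate for no effect and substrate without enzyme for full effect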
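Test system: LMPTP-A phosphatase enzyme; input: 0.625 nM LMPTP-A final; reagent: OMFP substrate, 400 µM final; compound dosing: 20 µM single dose, 3% DMSO; incubation: 50 min dark incubation at room temperature; measured by: endpoint fluorescence intensity from OMFP dephosphorylation; measure: % inhibition relative to no-enzyme and uninhibited control wells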
SUMO1 PPI mod = SUMO1-SIM interaction modulation; P63165; SUMO1 binding to a labelled peptide, TR-FRET, 1 h; inhibition, % at 20 µM; 360,000 tested, 0.33% active; AID 602429; in the data active = inhibition above about 37%
STEP block = inhibitors of human striatal-enriched phosphatase STEP; P54829; recombinant STEP, OMFP fluorogenic substrate, fluorescence; inhibition, % at 20 µM; 360,000 tested, 0.25% active;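 active = inhibition at 20 µM, scaled per plate between control wells, above about 37%, limit read from the data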;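 also: 0% = DMSO with enzyme and substrate and 100% = substrate only without enzyme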
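material = STEP tyrosine phosphatase | reagent = fluorogenic phosphatase substrate OMFP at 25 µM final | doses = single compound dose of 20 µM, 1% DMSO final | schedule = 20 min reaction, room temperature, in the dark | measured by = fluorescence, 480/540 nm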
Scp1 inh = inhibitors of human Scp-1 phosphatase | Recombinant Scp1, phosphopeptide, malachite green phosphate absorbance | inhibition, % at 20 µM | 340,000 tested, 0.88% active;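 active = inhibition above about 50% at 20 µM, limit read from the data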;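 also: plate controls were DMSO wells with enzyme for no effect and wells lacking enzyme for full effect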
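Material – SCP-1 phosphatase catalytic domain, residues 76-261 · Buffer or medium – Acidic Tris acetate buffer with magnesium and detergent · Also added – Phospho 17-mer peptide substrate · Compound – single 20 µM dose, 1% DMSO · Times – 45 min room-temperature reaction, 5 min colour, 30 min stabiliser · Technique – Phosphate-binding colour reagent, absorbance read at 630 nm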
Scp1 confirm = Scp-1 (human) inhibition, single-dose confirmed. 2,500 tested, 61% active. shares compounds with Scp1 inh. recombinant SCP-1 catalytic domain, phosphate release, malachite green absorbance. inhibition, % at 20 µM;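 also: plate controls were DMSO with enzyme for no effect and buffer wells lacking enzyme for full effect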
Scp-1 MG ctr = interferes with malachite green readout, flagging false Scp-1 hits. shares compounds with Scp1 inh. 2,500 tested, under 10 active. apparent inhibition (interference), % at 20 µM. Colorimetric interference counterscreen, malachite green absorbance 630 nm;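 also: compounds added after enzyme reaction finished so only phosphate colour detection is probed; plate controls were DMSO wells with completed Scp-1 reaction for no effect and substrate wells lacking enzyme for full effect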
Scp-1 Tm shift = validation of human Scp-1 inhibitors by thermal shift binding. shares compounds with Scp1 inh. Recombinant SCP1, Sypro Orange thermal shift Tm. thermal shift relative to vanadate control, % at 40 µM. 1,500 tested, 25% active. AID 540329;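 active = substances whose mean melting-temperature shift, as a percentage of the reference inhibitor's shift, reaches about 5.3%, limit read from the data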;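 also: 0% = Tm of DMSO wells and 100% = Tm with sodium orthovanadate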
Starred values were filed as active, the others as inactive; x = no result given.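 The calls were made as follows, unless noted: active = inhibition of at least 30% at 20 µM; inactive = the rest.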

SMILES	FAS TE block	LMPTP block	SUMO1 PPI mod	STEP block	Scp1 inh	Scp1 confirm	Scp-1 MG ctr	others
CC(C)OC(=O)CSc1nc(-c2ccc(F)cc2)nc2ccc(F)cc12	-1	0	1	-8	-7	x	x
COc1cc(C(=O)N/N=C/c2ccc(OC(=O)c3cccc(C)c3)c(OC)c2)ccc1O	5	0	2	0	-8	x	x
Cc1ccc(NC(=O)CN2C(=O)S/C(=C\c3ccc(C(=O)O)cc3)C2=O)cc1	0	0	-22	1	26	x	x
COC(=O)c1ccc(CNC(=O)COC(=O)/C=C/c2cccc(OC)c2)cc1	-3	-2	-9	-1	x	x	x
CC(=O)c1sc(C(=O)O)c(-c2ccco2)c1-c1ccco1	-2	0	-4	14	59*	32*	-11	Scp-1 Tm shift=-9
CCC(=O)c1ccc(NC(C)=O)cc1O	-6	0	-1	-1	-11	x	x
O=C(CN1C(=O)/C(=C2/SC(=S)N(CCS(=O)(=O)O)C2=O)c2ccccc21)Nc1cccc(Br)c1	-1	2	1	87*	82*	81*	-14	Scp-1 Tm shift=16*
Cc1cc(Nc2ccc(Cl)cc2)n(-c2cccc(Cl)c2)n1	19	2	1	3	-2	x	x
Cc1cccc(NC(=O)CN2C(=O)S/C(=C\c3ccc(O)c([N+](=O)[O-])c3)C2=O)c1	7	8	-2	5	80*	77*	-4	Scp-1 Tm shift=26*
O=C(CCC1CCCC1)Nc1cc(Cl)ccc1N1CCOCC1	24	2	3	6	0	x	x
Cc1cccc(N2CC34C=CC(O3)C(C(=O)O)C4C2=O)c1 (configuration not stated)	-14	0	0	2	0	x	x
O=C(COC(=O)c1cccc(S(=O)(=O)N2CCN(c3ccccc3)CC2)c1)NCc1ccco1	9	9	5	12	66*	58*	-19	Scp-1 Tm shift=4
CCN(CC)c1ccc(C(=O)OCC(=O)N(C)Cc2ccccc2)cc1	7	-1	-1	0	-4	x	x
CC(C)n1cnc2c(Nc3ccc(C(=O)O)cc3)nc(Cl)nc21	-9	-1	6	3	-11	x	x
CSCCC(NS(=O)(=O)c1ccc(Cl)cc1)C(=O)OCc1cccc(Cl)c1 (configuration not stated)	20	3	4	-1	51*	-6	-8
CN(C)C(=O)c1ccc(OCC(F)(F)F)nc1	-4	-1	-1	-2	79*	-9	-15
Nc1nn2c(-c3ccccc3)cc(=O)[nH]c2c1N=Nc1ccc(O)cc1	3	25	4	11	-3	x	x
COc1cccc(C(c2nnnn2C2CCCC2)N2CCN(C/C=C/c3ccccc3)CC2)c1OC (configuration not stated)	15	-1	4	-1	x	x	x
CC1CCN(C(=O)CCc2ccc(S(=O)(=O)NC(C)C)cc2)CC1	-7	-1	-2	-3	67*	-23	-21
CSc1ccccc1NC(=O)CN(C)CC(=O)c1[nH]c(C)c(C(C)=O)c1C	-3	-1	-4	-1	101*	-19	-24
CCCCn1nnnc1C(c1cc2ccccc2o1)N1CCN(c2ccccc2F)CC1 (configuration not stated)	25	3	0	x	x	x	x
COC(=O)C[C@H]1CC[C@@H](NC(=O)Nc2c(C)noc2C)[C@@H](CO)O1	x	-1	4	x	x	x	x
CCn1c(SCC(=O)Nc2oc(C)c3c(C)n[nH]c(=O)c23)nc2sc(C)c(C)c2c1=O	0	-15	-6	1	66*	-19	-13
Cc1ccc(N(C(=O)c2snc(C(N)=O)c2N)C(C(=O)NC2CCCC2)c2ccncc2)cc1 (configuration not stated)	1	1	-12	1	1	x	x
C=C(C)C(=O)Nc1cccc(C2=NOC3(C2)C[C@@H](C(N)=O)N(C(=O)C(=C)C)C3)c1 (some centres not stated)	-11	-1	63*	3	70*	62*	-9	Scp-1 Tm shift=-11
SMILES	FAS TE block	LMPTP block	SUMO1 PPI mod	STEP block	Scp1 inh	Scp1 confirm	Scp-1 MG ctr	others
CCN(CC)C(=O)C1=C(C)N(Cc2ccc(F)cc2)C(=O)C(CC(=O)NCC2CCCCC2)C1 (configuration not stated)	-1	1	4	3	x	x	x
Oc1ccc(C=Nc2ccc(N3CCOCC3)cc2)c(O)c1	-6	6	-10	11	52*	45*	-11	Scp-1 Tm shift=2
Cn1nc(C(C)(C)C)cc1C(=O)NCc1ccc2c(c1)OCO2	6	1	-1	0	4	x	x
C/C(=N\NC(=O)c1cc(-c2cccc([N+](=O)[O-])c2)n[nH]1)c1ccccc1O	17	9	-15	97*	96*	85*	-6	Scp-1 Tm shift=6.3*
C[n+]1ccccc1/C=C/c1ccc(F)c(F)c1	-2	0	-14	1	102*	-21	-21
COc1ccc(-c2cccc(NS(=O)(=O)c3cc([N+](=O)[O-])c(C)c([N+](=O)[O-])c3)c2)nn1	29	2	-9	2	0	x	x
COc1ccc(C)cc1NC(=O)CCCN1C(=O)CN(C)C1=O	-3	-2	-1	0	-8	-14	-16
CCCCCCCCN1C(=O)[C@H](CC(=O)NCCc2ccccc2OC)C[C@@]2(C(=O)OC)CC(C)(C)CC=C12	x	8	0	x	x	x	x
COc1ccc(C)cc1NS(=O)(=O)c1ccc2c(c1)CCN2C(C)=O	3	0	5	0	-7	x	x
O=C(CSC(=S)N1CCOCC1)Nc1nc(-c2ccccc2)c(-c2ccccc2)o1	13	3	3	0	-5	x	x
CCN(CC)S(=O)(=O)c1ccc(C(=O)OCC(=O)NCc2ccco2)cc1	1	0	0	2	55*	47*	-6	Scp-1 Tm shift=-8
CCOC(=O)C1CCN(C(=O)c2cc3c(ccc4ccccc43)o2)CC1	15	1	-2	0	-5	x	x
COCCN(C(=S)Nc1ccc(C(C)C)cc1)C(C)c1cccs1 (configuration not stated)	29	2	-2	4	-8	x	x
COC(=O)c1ccccc1NC(=O)c1cc[n+](C)cc1	-5	-2	-34	-3	51*	-12	-22

Screens deposited in PubChem BioAssay by Sanford-Burnham Center for Chemical Genomics.
